# Bioassay records as filed in PubChem BioAssay.
# Shown are actives, neighbours in structure and some others; about 3.3% of the full set was active somewhere.
# FXN GAA850 act: FXN promoter activators, primary screen, cell-based, luciferase luminescence, HEK293 lucGAA850 | 360,000 compounds, 0.56% hits | activation, % at 6 µM | HEK293 lucGAA850 FXN promoter luciferase reporter, 24 h; percent of 10 µM SAHA response;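 active = activation above the average of all compounds screened plus 3 SD, cutoff fixed separately per campaign, cut at about 7.5% in these data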;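 note: 0% = DMSO wells and 100% = 10 µM SAHA wells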
# AHR act: AHR activators, primary screen, cell-based, luminescence, luciferase reporter, human | AHR-responsive luciferase reporter cells | activation, % at 5 µM | Aryl hydrocarbon receptor (Homo sapiens), P35869 | 320,000 compounds, 2.5% hits; in the data active = activation above about 47%;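 note: 0% = vehicle wells and 100% = reference agonist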
# Target sequence (P35869 whole entry, looked up): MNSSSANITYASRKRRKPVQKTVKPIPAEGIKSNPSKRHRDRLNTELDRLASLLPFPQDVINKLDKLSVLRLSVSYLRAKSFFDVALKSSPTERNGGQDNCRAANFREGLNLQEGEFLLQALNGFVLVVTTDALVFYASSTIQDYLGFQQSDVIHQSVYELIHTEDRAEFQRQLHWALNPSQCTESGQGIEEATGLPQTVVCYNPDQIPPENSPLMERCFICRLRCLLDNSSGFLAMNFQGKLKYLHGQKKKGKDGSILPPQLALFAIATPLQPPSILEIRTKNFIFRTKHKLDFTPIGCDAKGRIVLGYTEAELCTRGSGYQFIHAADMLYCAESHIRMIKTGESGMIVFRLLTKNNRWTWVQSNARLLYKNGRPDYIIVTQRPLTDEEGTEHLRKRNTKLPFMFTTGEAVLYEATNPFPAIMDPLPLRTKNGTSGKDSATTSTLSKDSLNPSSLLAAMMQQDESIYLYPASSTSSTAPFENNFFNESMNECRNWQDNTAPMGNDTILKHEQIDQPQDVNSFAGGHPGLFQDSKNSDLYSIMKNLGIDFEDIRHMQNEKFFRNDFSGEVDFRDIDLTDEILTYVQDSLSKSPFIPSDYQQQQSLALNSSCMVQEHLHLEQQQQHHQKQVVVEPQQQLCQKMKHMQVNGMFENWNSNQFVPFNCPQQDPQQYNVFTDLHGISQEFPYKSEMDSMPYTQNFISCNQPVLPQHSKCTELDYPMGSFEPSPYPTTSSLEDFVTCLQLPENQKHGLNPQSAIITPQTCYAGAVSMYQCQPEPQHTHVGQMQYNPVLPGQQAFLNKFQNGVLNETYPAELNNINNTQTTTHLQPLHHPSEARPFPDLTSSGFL
# STAT3 act: IL-6 driven STAT3 reporter potentiators, primary screen, U3A cells, luciferase, luminescence, MLSCN library; IL-6 STAT3-luciferase reporter; 100% = signal with IL-6 EC80 alone; activation (% of control), % at 5.6 µM; 190,000 compounds, 0.91% hits;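 active = activation above the screen-wide mean of compound activation plus 3 SD, cut at about 130% in these data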;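 note: 0% = background luminescence of wells with medium and substrate only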
#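 Material: STAT1-lacking human U3A cells, STAT3 luciferase reporter | Benchmarks: IL-6-only wells as 100% reference | Probe or stimulus: IL-6 (33 ng/mL) | Timing: Compound 1 h, then IL-6 6 h at 37 °C | Detection: Luminescence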
# ABCB6 inh MLPCN: ABCB6 transporter inhibitors, primary screen, K562-ABCB6 cells, flow cytometry, MLPCN library | ATP-binding cassette sub-family B member 6 (Homo sapiens), Q9NP58 | K562-ABCB6 porphyrin accumulation, 1 h; stronger effect = lower value | fluorescence ratio to DMSO, % at 10 µM | 360,000 compounds, 0.19% hits | AID 602162, 2011;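 active = fluorescence ratio to DMSO below 75%, the collection mean minus 3 SD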;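 note: signal is porphyrin accumulated inside mitochondria; 100% equals median channel fluorescence of DMSO control wells; lower ratio means ABCB6 inhibition with less porphyrin fluorescence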
# An asterisk follows results filed as active; · = no result shown.
SMILES,FXN GAA850 act,AHR act,STAT3 act,ABCB6 inh MLPCN
OC(C#CCN1CCCCC1)(c1ccccc1)c1ccccc1,0,-1,·,98
CC(C)c1ccc(-n2nc3ccc(N)cc3n2)cc1,1,58*,83,100
COc1cc(CN(C)CC2CCCN(CCc3cccc(C(F)(F)F)c3)C2)ccc1O (stereo not given),0,2,·,102
Cc1ccc2[nH]c3c(N4CCOCC4)ncnc3c2c1,0,73*,91,104
COC(=O)c1c(-c2ccccc2)nn(-c2ccccc2)c1C(=O)OC,1,0,·,93
Cc1ccc(C(=O)N/C(=C\c2cn(C)c3ccccc23)C(=O)N2CCOCC2)cc1,0,19,·,98
Oc1ccc2ccccc2c1C=NCc1cn2ccsc2n1,-1,66*,113,95
O=C(C#Cc1ccccc1)c1ccc([N+](=O)[O-])cc1,13*,·,87,85
Cc1cc(C)c(S(=O)(=O)Nc2ncn[nH]2)cc1C,0,3,·,93
CCOC(=O)c1nn(C)c(=S)n(C)c1=O,-2,·,·,104
O=S(=O)(c1ccccc1F)N(Cc1ccco1)Cc1nnc(-c2ccccc2Br)o1,3,·,105,93
CC1CCN(C(=O)Cn2c(=O)oc3ccccc32)CC1,0,-5,98,100
O=C(O)c1ccc(S(=O)(=O)N2CCc3ccccc3C2)cc1,0,4,·,97
O=C(O)CN1C(=O)/C(=C\c2ccccc2OCc2ccc(Cl)cc2)SC1=S,1,59*,·,103
Cc1cc(C(F)(F)F)nc(-n2cc(-c3cccc(N)c3)nn2)n1,2,8,87,100
Cc1ccc(-c2csc(N(CC3CCCO3)C(=O)c3ccco3)n2)cc1 (stereo not given),2,51*,99,93
O=C(Nc1cc(C(F)(F)F)ccc1N1CCOCC1)c1ccc2ccccc2n1,2,29,134*,89
CC(C)(C)c1nc(NCCO)c2nnn(Cc3ccccc3)c2n1,3,0,·,102
COC(=O)C[C@H]1C[C@@H]2c3cc(NC(=O)NC4CCCC4)ccc3O[C@@H]2[C@@H](CO)O1,-2,·,·,101
COCC(=O)Nc1c(C(=O)Nc2ccc3c(c2)OCCO3)oc2ccccc12,7,55*,102,98
CCOC(=O)C1=C[C@@H](C(C)(C)C)N(S(=O)(=O)c2ccc(C)cc2)[C@H]1c1ccc(OC)cc1,·,·,·,95
O=C(Nc1ccc(Br)cn1)c1cccc2ccccc12,-3,70*,·,106
CCN(CC)C(=O)Cn1cc(C(=O)C(=O)N2CCCc3ccccc32)c2ccccc21,-1,70*,107,94
COc1ccccc1NC(=O)/C(=C\c1cccs1)NC(=O)c1ccco1,1,66*,·,94
O=C(NC(=S)Nc1nc2ccccc2s1)c1ccco1,5,34,146*,100
SMILES,FXN GAA850 act,AHR act,STAT3 act,ABCB6 inh MLPCN
c1ccc2c(Nc3nc(-c4ccncc4)nc4ccccc34)cccc2c1,0,51*,·,96
CCOC(=O)N1CCN(C(=O)c2cccn3c(=O)c4cc(Br)ccc4nc23)CC1,0,58*,100,103
C#CCNC(=O)C1=C[C@@H](C2CCCCC2)C[C@@H](OCc2ccc(CO)cc2)O1,1,48*,·,97
COc1ccc(C23CC4CC(CC(C4)C2)C3)cc1C(=O)NCCN(C)C,4,-1,·,103
Cc1nn(CC(C)C)c(Cl)c1C(=O)N(C)CC(=O)Nc1c(Cl)cccc1Cl,3,-1,·,96
O=C1c2ccccc2C(=O)N1CCCCN(C(=O)c1ccco1)c1ccc(Cl)cc1,0,-3,94,101
COc1ccc(C)c2sc(NC(=O)CCS(=O)(=O)c3ccccc3)nc12,1,52*,·,99
Cc1[nH]c2ccccc2c1N=Nc1ccccc1F,2,51*,108,91
Cc1cccc(NC(=O)C(NS(=O)(=O)c2ccc3c(c2)CCC(=O)N3)c2ccccc2)n1 (stereo not given),-2,3,98,96
CC(O)(C#CCN1CCCCCC1)c1ccccc1 (stereo not given),0,66*,102,102
COc1ccccc1CCC(=O)Nc1ccc2c(c1)CN(Cc1ccc(CO)o1)CC2,-1,10,·,93
COc1cccc2sc(NC(=O)c3ccc(Br)s3)nc12,0,71*,88,108
Cc1ccc(Nc2nc(N)c([N+](=O)[O-])c(N3CCCC(C)C3)n2)cc1C (stereo not given),5,51*,99,85
Cc1csc(=O)n1CC(=O)OCC(=O)Nc1ccc(F)c(F)c1F,1,·,·,100
O=C(/C=C/c1c(Cl)nc2ccccn12)Nc1ccc(F)cc1,4,9,86,93
O=C(NCCc1csc(-c2cccnc2)n1)c1ccccc1,0,4,83,90
Cc1cccc(-c2ocnc2C(=O)Nc2ccccc2NC(=O)c2ccccn2)c1,1,56*,·,95
Cc1cc(-c2n[nH]c(=S)n2/N=C/C=C/c2ccccc2)n[nH]1,1,30,83,65*
Cc1nc2nc(CNC(=O)OC(C)(C)C)nn2c(C)c1CCC(=O)Nc1ccc2c(c1)OCO2,1,7,·,95
Cc1sc(NC(=O)c2ccc(Br)s2)c(C(N)=O)c1C,2,59*,185*,103
COc1ccc(C(=O)COc2nc(C)cc(C)c2C#N)cc1,0,47*,77,96
O=C(NCCC1CCCCN1S(=O)(=O)c1cccs1)C(=O)NCc1ccccc1 (stereo not given),-1,2,·,93
O=C1c2ccccc2C(=O)N1c1ccccc1,-2,·,·,101
COc1ccc(C(=O)/C=C2/C(=O)Nc3ccccc32)c(OC)c1,1,17,·,112
COc1ccc(-c2nnc(NC(=O)c3ccccc3[N+](=O)[O-])s2)c(OC)c1,1,12,·,93
SMILES,FXN GAA850 act,AHR act,STAT3 act,ABCB6 inh MLPCN
Cc1ccc(C(=O)Nc2cccc(C(=O)N/N=C/c3ccc(O)cc3)c2)cc1,3,56*,·,96
Cc1ccc(C(=O)N/N=c2\oc3ccccc3cc2C(N)=O)cc1,1,23,·,96
COc1ccc2c(c1OC)C(=O)N(c1ccccn1)C2,4,52*,95,105
Cc1ccc(O)c(NC(=O)C2=CC(c3cccs3)=NS(=O)(=O)N2C)c1,-2,52*,·,95
CCn1c2ccccc2c2cc(NC(=O)COC(=O)c3cc(Cl)c(N)cc3OC)ccc21,1,73*,·,99
CCN1C(=O)[C@H]2[C@@H](c3ccc(C)cc3)N3C(=O)N(c4cccc(Cl)c4)C(=O)[C@@]3(Cc3ccccc3)[C@H]2C1=O,-2,1,·,97
Cn1c(C=O)c(C#Cc2ccccc2)c2ccccc21,0,73*,·,102
Cc1nn(Cc2ccccc2)c(C)c1/C=N/NC(=O)c1cccnc1,2,71*,105,93
